In ChEMBL document CHEMBL5058577, “EUbOPEN Chemogenomics Library 2 (Multiplex)” (2022):

Test system: HEK-293T
Experiment: Multiplex assay against HEK293T
Format: toxicity, cell-based
Details: human
How it was run: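 Cells were classed with CellPathfinder machine-learning gating, first as Hoechst high-intensity objects or normal cells, then (normal cells) as healthy, pyknosed or fragmented nuclei, and finally (pyknosed cells) as mitotic or apoptotic. Staining of live cells at seeding used Hoechst33342, BioTracker Green Microtubule Cytoskeleton Dye, MitoTracker Red and Annexin V Alexa Fluor 680, with imaging on a CQ1 microscope at 37°C and 5% CO2 after compound addition. Tubulin, mitochondrial-mass and membrane-permeability phenotypes are per cents of healthy-nucleus cells.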

[1] = 12 h, 1 µM, compound concentration 1 uM, replicate 1
[2] = 12 h, 1 µM, compound concentration 1 uM, replicate 2
[3] = 12 h, 10 µM, compound concentration 10 uM, replicate 1
[4] = 12 h, 10 µM, compound concentration 10 uM, replicate 2
[5] = 24 h, 1 µM, compound concentration 1 uM, replicate 1
[6] = 24 h, 1 µM, compound concentration 1 uM, replicate 2
[7] = 24 h, 10 µM, compound concentration 10 uM, replicate 1
[8] = 24 h, 10 µM, compound concentration 10 uM, replicate 2
[9] = 48 h, 1 µM, compound concentration 1 uM, replicate 1
[10] = 48 h, 1 µM, compound concentration 1 uM, replicate 2
[11] = 48 h, 10 µM, compound concentration 10 uM, replicate 1
[12] = 48 h, 10 µM, compound concentration 10 uM, replicate 2

CCc1cc2cc(NS(=O)(=O)c3ccc(C#N)cc3)ccc2n(CC)c1=O
Population Apoptotic (%) [1]: 43% | Population Fragmented Nuclei (%) [1]: 8% | Population Healthy Nuclei (%) [1]: 78% | Population Hoechst High Intensity Objects (%) [1]: 9% | Population Membrane Permeable-Phenotype (%) [1]: 0% | Population Mitochondria Different-Phenotype (%) [1]: 37% | Population Mitotic Cells (%) [1]: 56% | Population Normal (%) [1]: 90% | Population Pyknosed Nuclei (%) [1]: 12% | Population Tubulin-Different-Phenotype (%) [1]: 28% | Total Cell Count [1]: 411 | Population Apoptotic (%) [2]: 40% | Population Fragmented Nuclei (%) [2]: 7% | Population Hoechst High Intensity Objects (%) [2]: 7% | Population Mitochondria Different-Phenotype (%) [2]: 64% | Population Mitotic Cells (%) [2]: 59% | Population Normal (%) [2]: 92% | Population Pyknosed Nuclei (%) [2]: 14% | Population Tubulin-Different-Phenotype (%) [2]: 29% | Total Cell Count [2]: 338 | Population Apoptotic (%) [3]: 38% | Population Fragmented Nuclei (%) [3]: 7% | Population Healthy Nuclei (%) [3]: 80% | Population Hoechst High Intensity Objects (%) [3]: 7% | Population Membrane Permeable-Phenotype (%) [3]: 0% | Population Mitochondria Different-Phenotype (%) [3]: 47% | Population Mitotic Cells (%) [3]: 61% | Population Normal (%) [3]: 92% | Population Pyknosed Nuclei (%) [3]: 12% | Population Tubulin-Different-Phenotype (%) [3]: 48% | Total Cell Count [3]: 404 | Population Apoptotic (%) [4]: 65% | Population Fragmented Nuclei (%) [4]: 6% | Population Healthy Nuclei (%) [4]: 69% | Population Hoechst High Intensity Objects (%) [4]: 16% | Population Mitochondria Different-Phenotype (%) [4]: 71% | Population Mitotic Cells (%) [4]: 34% | Population Normal (%) [4]: 83% | Population Pyknosed Nuclei (%) [4]: 23% | Population Tubulin-Different-Phenotype (%) [4]: 41% | Total Cell Count [4]: 291 | Population Apoptotic (%) [5]: 29% | Population Fragmented Nuclei (%) [5]: 8% | Population Healthy Nuclei (%) [5]: 80% | Population Hoechst High Intensity Objects (%) [5]: 5% | Population Membrane Permeable-Phenotype (%) [5]: 1% | Population Mitochondria Different-Phenotype (%) [5]: 19% | Population Mitotic Cells (%) [5]: 70% | Population Normal (%) [5]: 94% | Population Pyknosed Nuclei (%) [5]: 11% | Population Tubulin-Different-Phenotype (%) [5]: 18% | Total Cell Count [5]: 510 | Population Apoptotic (%) [6]: 43% | Population Fragmented Nuclei (%) [6]: 7% | Population Healthy Nuclei (%) [6]: 84% | Population Membrane Permeable-Phenotype (%) [6]: 0% | Population Mitochondria Different-Phenotype (%) [6]: 44% | Population Mitotic Cells (%) [6]: 56% | Population Pyknosed Nuclei (%) [6]: 7% | Population Tubulin-Different-Phenotype (%) [6]: 22% | Total Cell Count [6]: 403 | Population Apoptotic (%) [7]: 33% | Population Fragmented Nuclei (%) [7]: 9% | Population Healthy Nuclei (%) [7]: 80% | Population Hoechst High Intensity Objects (%) [7]: 6% | Population Membrane Permeable-Phenotype (%) [7]: 0% | Population Mitochondria Different-Phenotype (%) [7]: 36% | Population Mitotic Cells (%) [7]: 66% | Population Normal (%) [7]: 93% | Population Pyknosed Nuclei (%) [7]: 10% | Population Tubulin-Different-Phenotype (%) [7]: 32% | Total Cell Count [7]: 478 | Population Apoptotic (%) [8]: 63% | Population Fragmented Nuclei (%) [8]: 10% | Population Healthy Nuclei (%) [8]: 73% | Population Hoechst High Intensity Objects (%) [8]: 17% | Population Membrane Permeable-Phenotype (%) [8]: 1% | Population Mitochondria Different-Phenotype (%) [8]: 58% | Population Mitotic Cells (%) [8]: 36% | Population Normal (%) [8]: 82% | Population Pyknosed Nuclei (%) [8]: 16% | Population Tubulin-Different-Phenotype (%) [8]: 29% | Total Cell Count [8]: 332 | Population Apoptotic (%) [9]: 30% | Population Fragmented Nuclei (%) [9]: 11% | Population Healthy Nuclei (%) [9]: 81% | Population Hoechst High Intensity Objects (%) [9]: 2% | Population Membrane Permeable-Phenotype (%) [9]: 1% | Population Mitochondria Different-Phenotype (%) [9]: 11% | Population Mitotic Cells (%) [9]: 69% | Population Normal (%) [9]: 97% | Population Pyknosed Nuclei (%) [9]: 6% | Population Tubulin-Different-Phenotype (%) [9]: 13% | Total Cell Count [9]: 878 | Population Apoptotic (%) [10]: 38% | Population Fragmented Nuclei (%) [10]: 14% | Population Healthy Nuclei (%) [10]: 79% | Population Hoechst High Intensity Objects (%) [10]: 4% | Population Mitochondria Different-Phenotype (%) [10]: 23% | Population Mitotic Cells (%) [10]: 61% | Population Normal (%) [10]: 95% | Population Pyknosed Nuclei (%) [10]: 5% | Population Tubulin-Different-Phenotype (%) [10]: 12% | Total Cell Count [10]: 608 | Population Apoptotic (%) [11]: 26% | Population Fragmented Nuclei (%) [11]: 14% | Population Healthy Nuclei (%) [11]: 78% | Population Hoechst High Intensity Objects (%) [11]: 4% | Population Membrane Permeable-Phenotype (%) [11]: 1% | Population Mitochondria Different-Phenotype (%) [11]: 23% | Population Mitotic Cells (%) [11]: 73% | Population Normal (%) [11]: 95% | Population Pyknosed Nuclei (%) [11]: 6% | Population Tubulin-Different-Phenotype (%) [11]: 20% | Total Cell Count [11]: 734 | Population Apoptotic (%) [12]: 47% | Population Fragmented Nuclei (%) [12]: 16% | Population Healthy Nuclei (%) [12]: 73% | Population Hoechst High Intensity Objects (%) [12]: 10% | Population Mitochondria Different-Phenotype (%) [12]: 40% | Population Mitotic Cells (%) [12]: 52% | Population Normal (%) [12]: 89% | Population Pyknosed Nuclei (%) [12]: 9% | Population Tubulin-Different-Phenotype (%) [12]: 23% | Total Cell Count [12]: 383
